This test addresses recombinant human ezrin (Homo sapiens, UniProt P15311). Put plainly: SPR. The note with it: read-out: KD (μM)^a, HBS-P pH 7.4, 2-10% DMSO, room temperature. Format: binding. The gist of the method: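 Untagged full-length recombinant human ezrin was expressed in E. coli M15 [pREP4] from a pQE16 vector. It was amine-coupled (~10,000 RU) in sodium acetate pH 4.5 to the second flow cell of a CM5 chip, with the first flow cell left empty for background subtraction. Running buffer was HBS-P (10 mM HEPES pH 7.4, 150 mM NaCl, 0.05% P20) with 2–10% DMSO. Seven concentrations (0.78–50 μM) were injected in triplicate over ezrin and control surfaces.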

Each structure is given as a SMILES string. Where two headings read alike, the source gives them in different places.

As a reminder, the Kd is the concentration at which binding is half-saturated.

Chain of recombinant human ezrin (P15311 whole entry): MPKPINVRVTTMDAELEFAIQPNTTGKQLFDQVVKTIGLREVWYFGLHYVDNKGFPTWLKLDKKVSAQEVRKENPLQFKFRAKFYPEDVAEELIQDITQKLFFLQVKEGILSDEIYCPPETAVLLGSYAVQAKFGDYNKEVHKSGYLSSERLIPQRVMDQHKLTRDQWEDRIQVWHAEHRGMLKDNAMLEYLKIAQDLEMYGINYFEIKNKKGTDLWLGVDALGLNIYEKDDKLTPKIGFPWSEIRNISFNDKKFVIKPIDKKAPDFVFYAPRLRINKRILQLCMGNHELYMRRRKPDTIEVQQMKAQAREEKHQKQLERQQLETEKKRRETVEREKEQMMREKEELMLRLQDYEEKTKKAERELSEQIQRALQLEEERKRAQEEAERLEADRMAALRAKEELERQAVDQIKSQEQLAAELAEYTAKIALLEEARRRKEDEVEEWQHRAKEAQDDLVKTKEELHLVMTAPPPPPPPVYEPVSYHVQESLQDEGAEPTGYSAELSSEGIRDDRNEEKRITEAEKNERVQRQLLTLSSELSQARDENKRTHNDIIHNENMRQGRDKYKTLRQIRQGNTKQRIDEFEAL

Take `CN1CCN(c2ccc(Nc3c4ccccc4nc4ccccc34)cc2)CC1` [MMV006172]: the Kd (n=3) was 6.1 ± 2.8 µM.

As for `CC1CCN(Cc2ccc(NC(=O)c3cc4ccc5cccnc5c4[nH]3)cc2)CC1` [MMV020549], the Kd (n=3) came to 10.7 ± 0.4 µM.

With `CCOC(=O)c1cn(CC)c2cc(N(C)CCc3ccc(OC)c(OC)c3)c(F)cc2c1=O` [MMV665977], the Kd (n=5) came to 3.1 ± 1.6 µM. For the compound `COc1ccc(CCN2CCC(CN(C)Cc3cnn(-c4ccccc4)c3)CC2)cc1` [MMV666069], the Kd (n=5) was 2.1 ± 1 µM. For the compound `CCn1c(SCC(=O)Nc2cc(C(F)(F)F)ccc2Cl)nc2ccccc2c1=O` [MMV666103], the Kd (n=4) worked out at 2.6 ± 1 µM. `CN(N=O)C1=C(NC2CCCCC2)C(=O)c2ccccc2C1=O` [MMV667492]: the Kd (n=2) stood at 29.4 ± 4.4 µM.

The values above are taken from PMC4636458 (Molecular cancer therapeutics, 2015).
